System: MS2 coat protein
Assay: apparent Kd, MS2 coat protein; higher = weaker binding; RNA-MaP array; FMN 200 µM where present
Outline: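 SNAP-549-labelled MS2 coat protein, doubled from 0.7 or 1.5 nM to 3 µM, was titrated over designs transcribed by stalled E. coli RNA polymerase on Illumina sequencing-chip clusters. Titrations were run without and then with constant ligand in 100 mM Tris-HCl pH 7.5, 80 mM KCl, 4 mM MgCl2, BSA, DTT, yeast tRNA and Tween-20. The apparent Kd is the median of filtered per-cluster fits to green signal normalised to red-channel RNA signal and control-cluster median Fmax.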

[1] = designed as: ON switch for flavin mononucleotide, no ligand
[2] = ligand present: flavin mononucleotide, designed as: ON switch for flavin mononucleotide
[3] = designed as: OFF switch for flavin mononucleotide, no ligand
[4] = ligand present: flavin mononucleotide, designed as: OFF switch for flavin mononucleotide

Sequence: AACAUGGUACAGAAGGGCUAUUUAUUUAAUUAUUAUUUAGAACAGCAUAGCAGGAUAUGUUUAACAUGAGGAUCACCCAUGUAC
- apparent Kd [1]: 0.0713 µM
- apparent Kd [2]: 0.0147 µM

Sequence: GGAUCGUAUGUCAGGAUAUGCCACUGGAUACAGUGGUAGAAGGGACAUGAGGAUCACCCAUGUCCUACCGAUCC
- apparent Kd [3]: 0.0125 µM
- apparent Kd [4]: 0.0144 µM

Sequence: CGGGUCUGAGGAUAUCCAUCCUCAUACAUGAGGAUCACCCAUGUUCACCCUUGGGUUCCCGGAGAAGGCAGUUUUC
- apparent Kd [3]: 0.153 µM
- apparent Kd [4]: 0.177 µM

Sequence: UACUAAAAGGAGGAUAUCGUAUCGGAGACGAUACGAGAAGGCUUAACAUGAGGAUCACCCAUGUUCUUCAAUAU
- apparent Kd [3]: 0.0158 µM
- apparent Kd [4]: 0.0182 µM

Sequence: ACAUGAGGAUCACCCAUGUACAUGGGUAUUAUUGUUUGUUACUAGGAUAUGUAUUUGAAUUUACAACAGAAGGAGUAUUAAUGU
- apparent Kd [3]: 1.16 µM
- apparent Kd [4]: 0.632 µM

Sequence: ACACGACAUGAGGAUCACCCAUGUGAGGAUAUCGAACUCAACUAAGCACAAAGUAACCCGAGAAGGCACACAAU
- apparent Kd [3]: 0.0251 µM
- apparent Kd [4]: 0.0241 µM

Sequence: CAAAAGGAAGGAUAUGCAUCGGGAGGUGCUCAGCAUCAAAUACAUGAGGAUCACCCAUGUAGAAGGUCUGAAAA
- apparent Kd [3]: 0.0321 µM
- apparent Kd [4]: 0.0857 µM

Sequence: AAAAAUAGAGGAUAUACAUGAAAAAAAAAAAAAAAAAAAAAACAUGAGGAUCACCCAUGUAGAAGGCUAAAAAA
- apparent Kd [3]: 0.0453 µM
- apparent Kd [4]: 0.0303 µM

Sequence: ACAGCGUGAGGAUAUACAUGAGGAUCACCCAUGUAUGGCAGGUUAUCCUGUCGUAUGUGUAGAAGGCACGCUGU
- apparent Kd [3]: 0.0603 µM
- apparent Kd [4]: 0.0737 µM

Sequence: CGGGAGAGAGGAUAUGGUGGACAUCACAUGAGGAUCACCCAUGUCUCGAGUGCUCCGUCACCAGAAGGCUCCGUUU
- apparent Kd [3]: 0.109 µM
- apparent Kd [4]: 0.0787 µM

Sequence: GUCAGCUCGUGAGGAUAUACAUGUGCUGGAGACAGCACUAUUGAGUUCACAUGAGGAUCACCCAUGUAGAAGGCACGAGCUGAU
- apparent Kd [3]: 0.0155 µM
- apparent Kd [4]: 0.0274 µM

Sequence: AAAACAUGAGGAUCACCCAUGUAAAGAUCGGUUAAUAGAGGUGAGGAUAUACGAACUUAAAGGUGGUAGAAGGCACUGGGUACA
- apparent Kd [1]: 0.0716 µM
- apparent Kd [2]: 0.0533 µM

Sequence: CGACUGUGAGGAUAUGGUGAGUAGUGCCUGAGCGCUGCUCACCAGAAGGCACAUGAGGAUCACCCAUGUAUGAC
- apparent Kd [3]: 0.11 µM
- apparent Kd [4]: 0.214 µM

Sequence: AUACAUGAGGAUCACCCAUGUAAUUAAUUAAUUAAUAAGAUCAAGGAUAUCAGCUCGAUUAGAGCUGAGAAGGUGAUCACAUGU
- apparent Kd [1]: 0.417 µM
- apparent Kd [2]: 0.306 µM

Sequence: ACAUGAGGAUGAGGAUAUUCAUCCAUGAGGAUAGAAGAAGGCAUACAUGAGGAUCACCCAUGUAUACACAUGAGGAUCCCUUAU
- apparent Kd [3]: 0.0445 µM
- apparent Kd [4]: 0.121 µM

Sequence: GGAGCCGGCCUAGGAUAUUUCAUAAUAUUACAUGAGGAUCACCCAUGUAGGCCAGAAGGCCUUGGGAAGAAGGAGGUCGGCUCC
- apparent Kd [1]: 0.0427 µM
- apparent Kd [2]: 0.0159 µM

Sequence: CAUUAUUAUCGAGGAUAUCCUAUUGAAAUUCUGGGAGAAGGCGGACUCAACAUGAGGAUCACCCAUGUGAGACGGGUGCUAGGG
- apparent Kd [3]: 0.0268 µM
- apparent Kd [4]: 0.0252 µM

Sequence: AAAUUUUGUCAAGGAUAUGUAUUAUUGAUUUGAAAACAUGAGGAUCACCCAUGUAUAUGGUGGGAACAGAAGGUGAAUAAGUAA
- apparent Kd [3]: 0.202 µM
- apparent Kd [4]: 0.236 µM

Sequence: ACAUGAGGAUCACCCAUGUAGAGUGAAGAAGGUAGAUACUUAUGACUCUCCCAUGUACAUAGGACUGAGGAUAUUCUAAUAAUU
- apparent Kd [1]: 0.0234 µM
- apparent Kd [2]: 0.0189 µM

Sequence: AAUAACAGAGGAUAUACUAUUUUAUGUGUUUAUUGUUUUGAACAUGAGGAUCACCCAUGUAGAAGGCUGAUUAA
- apparent Kd [3]: 0.041 µM
- apparent Kd [4]: 0.0587 µM

Sequence: GCGAUUUUGUAAGGAUAUAUACGAGUUUCAAGUGUAGAAGGUACUUACAUGAGGAUCACCCAUGUAUACAUGGAUAAUAGUCGC
- apparent Kd [1]: 0.269 µM
- apparent Kd [2]: 0.136 µM

Sequence: UUUUAACAUGAGGAUCACCCAUGUGAGGAUAUCGAAAUUUAUAUUAAUAUUAAUUAAACGAGAAGGCACAUUUU
- apparent Kd [3]: 0.0615 µM
- apparent Kd [4]: 0.0864 µM

Sequence: GGACGUCGGAUAAACAUGAGGAUCACCCAUGUAACUAGACAUGAGGAUAUGGAUUCUAAUUGGAUCCAGAAGGUAUCGACGUCC
- apparent Kd [1]: 0.193 µM
- apparent Kd [2]: 0.211 µM

From the EternaBench riboswitch data
